# Compounds with a hit are over-represented: about 2.5% of the library has one in this group of screens.
# EWS-Fli inh: blocks EWS/Fli oncoprotein-driven transcription; inhibition, % at 12.6 µM; actives 0.67% (n = 350,000); A673 NR0B1-luciferase reporter, viability-normalised;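 active means mean inhibition of at least 50% after viability correction, with every replicate also passing that limit; inconclusive means mean reaches 50% but only one of two replicates passes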;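 further: firefly luciferase signal divided by Alamar Blue viability fluorescence both relative to DMSO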
# FN deposition inh: fibronectin deposition inhibition. AH1F fibroblasts, Alexa488-fibronectin deposition fluorescence, overnight. inhibition, % at 12.6 µM. actives 0.086% (n = 350,000). AID 743247;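 active means mean inhibition across replicates of 30% or more, regardless of how many single replicates reach that level; inconclusive means mean under 30% yet at least half of replicates reach 30%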;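 further: positive control wells lacked labelled fibronectin entirely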
#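 Assay system: AH1F fibroblasts assembling fluorescent fibronectin matrix; Amount: 10000 AH1F cells per well; Buffer or medium: DMEM, 2% serum; Probe or stimulus: Alexa488-fibronectin, 24 nM final in well; Doses: single compound dose, delivered by pin transfer; Incubation: 1 h adhesion, overnight exposure; Measured by: fluorescence 485/525 nm; Read-out: fibronectin deposition inhibition.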
# PAX8 inh HTS: inhibitors of PAX8 transcriptional activity in RMG-I cells. AID 652154. inhibition, % at 12.6 µM. RMG-I TPO-luciferase reporter, SteadyGlo, 24 h. actives 1.2% (n = 360,000);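 active means mean replicate inhibition at least 60% with every replicate also reaching 60%; inconclusive means only one of the two criteria is met; inactive means mean below 60% and not all replicates reaching 60%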;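 further: luciferase light reporting Pax8 driven TPO promoter activity; plate controls were median of neutral control wells for no effect and mitoxantrone controls for full effect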
# HIV Env fusion: blocks HIV Env-driven cell-cell fusion; HeLa-JRFL Env/CEM21 cell fusion, luciferase; inhibition, % at 12.3 µM; actives 1.1% (n = 360,000); AID 651610;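 active means mean replicate inhibition score of at least 50 and every replicate individually at or above 50; inconclusive means only one of the two criteria met; inactive means mean below 50 and not all replicates reaching 50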;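 further: 0% = plate neutral controls and 100% = maraviroc near 300 nM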
# AF4-AF9 inh: blocks AF4 peptide binding to human AF9. AlphaScreen, biotin-AF4 peptide binding to FLAG-AF9. AID 651704. actives 0.47% (n = 350,000). P42568. inhibition, % at 10 µM;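 active means every replicate reaching a set inhibition limit, whatever the replicate mean, cut at about 25% in these data; inconclusive means mean inhibition reaches that limit but some replicates miss it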;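 further: 0% = plate neutral control median and 100% = total signal loss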
# Target sequence (P42568 whole entry, looked up): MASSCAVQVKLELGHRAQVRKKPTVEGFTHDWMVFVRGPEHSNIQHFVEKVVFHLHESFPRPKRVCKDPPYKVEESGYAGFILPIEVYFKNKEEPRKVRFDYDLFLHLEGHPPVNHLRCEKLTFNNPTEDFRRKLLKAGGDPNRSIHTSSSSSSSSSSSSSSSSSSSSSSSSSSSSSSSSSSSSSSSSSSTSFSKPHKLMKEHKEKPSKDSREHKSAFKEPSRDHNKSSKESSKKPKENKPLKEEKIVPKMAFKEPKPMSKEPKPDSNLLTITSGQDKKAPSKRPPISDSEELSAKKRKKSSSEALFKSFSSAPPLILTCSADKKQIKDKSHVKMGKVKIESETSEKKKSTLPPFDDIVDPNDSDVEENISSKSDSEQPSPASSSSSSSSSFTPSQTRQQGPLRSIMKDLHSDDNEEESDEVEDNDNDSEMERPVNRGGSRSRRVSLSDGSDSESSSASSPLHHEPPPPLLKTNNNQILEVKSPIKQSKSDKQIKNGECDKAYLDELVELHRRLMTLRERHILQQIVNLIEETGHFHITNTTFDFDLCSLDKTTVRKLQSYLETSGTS
# Glyco luc inh: blocks N-linked glycosylation in D54 reporter cells; D54 ERlucT glycosylation luciferase reporter, 24 h; percent of 100 nM tunicamycin response; reporter increase, % at 12.5 µM; actives 0.23% (n = 360,000);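 active means mean luciferase reporter signal, scaled so untreated is 0 and the glycosylation-blocking control 100, at or above a set limit in every replicate; inconclusive means mean reaches the limit but not every replicate does; inactive means mean below the limit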;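 further: luciferase carries N-glycosylation sites so blocking glycosylation raises the light; 0% = median of neutral control wells and 100% = median of 100 nM tunicamycin wells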
# The depositor's hits bear a star; i = inactive; ? = inconclusive; · = not tested or not shown; [ ] = dose if it differs, or a comment.
SMILES,EWS-Fli inh,FN deposition inh,PAX8 inh HTS,HIV Env fusion,AF4-AF9 inh,Glyco luc inh
O=C(Cn1nc(CNc2ccc(Br)cc2)[n+]2c1CCCCC2)c1ccc([N+](=O)[O-])cc1,12,1,71*,20,28*,2
O=C(Nc1cccc(S(=O)(=O)N2CCOCC2)c1)c1ccc(Cl)nc1,-73,3,25,·,1,5
O=C(C[C@@H]1CC[C@@H]2[C@H](COC[C@@H](O)CN2C(=O)c2ccc3c(c2)OCO3)O1)NC1CCCC1,4,-3,11,2[16.7 µM],-2,·
CC(=NNc1cc(C)c2cc(C)ccc2n1)c1ccccn1,30,9,69*,-80,14,·
O=C(C[C@H]1CC[C@H](NS(=O)(=O)c2ccc(F)cc2)[C@H](CO)O1)NCc1ccccc1F,1,11,·,·,-3,·
C[C@@H]1CCCCO[C@H](CN(C)CC2CCCCC2)[C@H](C)CN([C@@H](C)CO)C(=O)c2cc(NC(=O)Nc3ccc(F)cc3)ccc2O1,58*,·,8,1[16.7 µM],6,·
COc1cc2c3c(c1)C(C)CC(C)(C)N3C(=O)C2=O (stereo not drawn),20,1,18,60*,20,0
Cc1noc(C)c1NC(=O)N(C)C[C@@H]1Oc2ccc(NS(C)(=O)=O)cc2CC(=O)N([C@H](C)CO)C[C@@H]1C,-4,·,-13,-3[16.7 µM],·,·
CCOc1ccc(N=c2scc(-c3ccccc3)n2CCO)cc1,-107,·,·,·,2,-4
Cc1csc2nc3cc(C(N)=O)ccc3c(=O)n12,-22,·,-17,-13,55*,3
CN1C(=O)N(C)N(Cc2ccccc2)C(=O)N1Cc1ccccc1,0,5,16,-7,-4,·
COc1ccc(NC(=O)Nc2ccc3c(c2)C(=O)N([C@@H](C)CO)C[C@H](C)[C@H](CN(C)Cc2ccc(C(F)(F)F)cc2)OCCCC[C@@H](C)O3)cc1,4,-6,57,4[16.7 µM],-2,·
COc1cc2c(cc1OC)C(c1cccs1)N(C(=O)c1cccc(S(=O)(=O)N(C)C)c1)CC2 (stereo not drawn),16,-2,0,12,13,32*
O=C(C[C@@H]1CC[C@H]2[C@@H](COC[C@@H](O)CN2C(=O)c2cnccn2)O1)NCc1ccc(Oc2ccccc2)cc1,·,2,·,·,0,·
CCC(=O)N1C[C@@H](C)[C@H](OC)CN(C)C(=O)c2cc(NC(=O)c3ccno3)ccc2OC[C@@H]1C,-8,-6,8,5[16.7 µM],·,·
COCCNC(=O)c1cc(-c2ccccc2C)n(CC2CC(c3cccc([N+](=O)[O-])c3)=NO2)n1 (stereo not drawn),11,-3,12,24,5,0
Cc1cc(OCc2nc(N)nc(N)c2-c2ccc(Cl)c(Cl)c2)ccc1[N+](=O)[O-],63*,34*,44,48,3,-6
O=C(Nc1ccc([N+](=O)[O-])cc1)Nc1nc(-c2ccc(Cl)s2)cs1,41,-5,106*,?,-6,-15
C[C@@H]1CCCCO[C@@H](CN(C)C)[C@H](C)CN([C@H](C)CO)C(=O)c2cc(NC(=O)Nc3ccc(C(F)(F)F)cc3)ccc2O1,6,·,63*,-21[16.7 µM],7,·
Cc1nc2ccc(NC(=O)c3ccc(Cl)c(S(=O)(=O)N(C)c4ccccc4)c3)cc2s1,·,3,43,74*,·,-11
COc1cccc2c1C(=O)c1c(O)c3c(c(O)c1C2=O)CC(O)(C(=O)CO)CC3OC1CC(N(C)C)C(O)C(C)O1 (stereo not drawn),64*,-1,112*,59*,?,-13
C/C(=N/NC(=O)c1cccs1)c1ccc(NC(=O)COc2ccc(Cl)cc2Cl)cc1,·,17,·,-28,·,40*
COc1ccccc1NC(=O)N1CCCCN2[C@H](CO)[C@H](c3ccc(-c4ccc(C)cc4)cc3)[C@H]2C1,40,7,80*,·,5,·
CCc1ccc(OCCNc2cc(N3CCNC(C)C3)ccc2[N+](=O)[O-])cc1 (stereo not drawn),32,-18,18,·,37*,-5
CCOC(=O)c1sc(NC(=O)Nc2ccc(Cl)cc2)cc1C,·,-3,-25,74*,·,-2
SMILES,EWS-Fli inh,FN deposition inh,PAX8 inh HTS,HIV Env fusion,AF4-AF9 inh,Glyco luc inh
Cc1cc(NC(=O)COc2ccc(F)c(Cl)c2)no1,0,·,0,65*,-1,0
C[C@@H]1CCCCO[C@H](CN(C)C(=O)CCCN(C)C)[C@@H](C)CN([C@H](C)CO)C(=O)c2cc(NC(=O)Nc3cccc4ccccc34)ccc2O1,4,·,-1,-13[16.7 µM],-1,·
CCn1c(/C=C/N(C(C)=O)c2ccccc2)[n+](CCCS(=O)(=O)[O-])c2cc(Cl)c(Cl)cc21,3,6,1,2,0,0
Cc1noc(C)c1S(=O)(=O)Nc1ccc2c(c1)C(=O)N([C@H](C)CO)C[C@H](C)[C@@H](CN(C)S(=O)(=O)c1ccc(Cl)cc1)OCCCC[C@H](C)O2,-2,-2,54,-24[16.7 µM],8,·
Cc1csc(NC(=O)c2cnc3ccccc3n2)n1,58*,-1,-24,-16,-18,-21
C[C@@H]1CN([C@H](C)CO)C(=O)c2cc(C#CCN(C)C)cnc2O[C@H]1CN(C)S(=O)(=O)c1cn(C)cn1,-3,·,·,-16[16.7 µM],-4,·
C[C@@H]1CN([C@H](C)CO)C(=O)c2cc(-c3cccc(F)c3)cnc2O[C@H]1CN(C)S(=O)(=O)c1cccc(F)c1,6,-14,·,-49[16.7 µM],3,·
COC(=O)[C@H](CC(C)C)N(Cc1ccccc1)S(=O)(=O)N(Cc1ccc(OC)cc1)[C@@H](CC(C)C)C(=O)OC,6,-4,17,75*,·,-9
Fc1cccc(F)c1/C=C/c1ccc2ccccc2n1,·,2,-44,-246,·,-18
CCS(=O)(=O)c1ncc(Cl)c(C(=O)Nc2ccc(S(=O)(=O)N(C)c3ccccc3)cc2)n1,·,67*,110*,?,1,-18
COCCNC(=S)N1CCc2cc(OC)c(OC)cc2C1c1cccs1 (stereo not drawn),-39,-8,15,13,-1,59*
CC(=O)N(C)C[C@@H]1Oc2cc(-c3ccc(F)cc3)ccc2S(=O)(=O)N([C@H](C)CO)C[C@@H]1C,3,·,·,-7[16.7 µM],0,·
CN1C(=O)C(N=Nc2ccc([N+](=O)[O-])cc2)SC1=S (stereo not drawn),-1,8,1,28,44*,-7
Cc1ccc(CSCCNC(=O)CN(c2cccc([N+](=O)[O-])c2)S(C)(=O)=O)cc1,6,-9,4,55*,7,-2

# High-throughput results (PubChem BioAssay)
